In ChEMBL document CHEMBL3044840, “Antifungal activities of metabolites produced by a termite-associated Streptomyces canus BYB02” (J Agric Food Chem, 2013):
In brackets after ≈: the same amount, converted by molar mass.

Key:
Cytospora mali = test: Antifungal activity against Valsa mali assessed as inhibition of mycelial growth; type: functional, organism-based
Method in brief: (§1)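 Mycelial growth on potato dextrose agar in 9 cm dishes containing serial concentrations of sample, dissolved in aqueous 1% DMSO/4% Tween-80. Mycelium inoculated at plate centre and incubated in the dark at 28 °C until control growth reached the dish edge. Inhibition (%) = (1 − Da/Db) × 100 from growth-zone diameters. IC50 by probit analysis. Cycloheximide as positive control. Run in triplicate.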

Pyricularia grisea [1] = test: Antifungal activity against Magnaporthe grisea assessed as inhibition of mycelial growth; type: functional, organism-based
Method in brief: (§2)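 Poisoned-food assay. Serial concentrations in aqueous 1% DMSO/4% Tween-80 were mixed into molten potato dextrose agar. Mycelium was inoculated at the plate centre and incubated in the dark at 28 °C until control growth reached the dish edge. Inhibition % = (1 − Da/Db) × 100 from colony diameters. IC50 by probit analysis; run in triplicate.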

Pyricularia grisea [2] = test: Antifungal activity against Magnaporthe grisea in fourth-leaf stage of rice plant assessed as curative efficacy at 100 ug/ml after 11 days relative to control; type: functional
[3] = tested on: Fusarium oxysporum f. sp. cucumerinum; test: Antifungal activity against Fusarium oxysporum f. sp. cucumerinum assessed as inhibition of mycelial growth; type: functional, organism-based; method in brief: as §1
Rhizoctonia solani = test: Antifungal activity against Rhizoctonia solani assessed as inhibition of mycelial growth; type: functional, organism-based; method in brief: as §1
Dothiorella gregaria = test: Antifungal activity against Dothiorella gregaria assessed as inhibition of mycelial growth; type: functional, organism-based; method in brief: as §1
Pyricularia grisea [4] = test: Antifungal activity against Magnaporthe grisea in fourth-leaf stage of rice plant assessed as preventive efficacy at 100 ug/ml after 11 days relative to control; type: functional
Fusarium graminearum = test: Antifungal activity against Fusarium graminearum assessed as inhibition of mycelial growth; type: functional, organism-based; method in brief: as §2
Pyricularia grisea [5] = test: Antifungal activity against Magnaporthe grisea assessed as inhibition of spore germination after 12 hr by light microscopic analysis; type: functional, organism-based
Method in brief: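 M. oryzae spores were taken from 7-day oatmeal–tomato agar cultures. 50 μL of compound in 1% DMSO/4% Tween-80 was mixed with 50 μL spore suspension (2.5 × 10^5 spores). 40 μL drops went on slides, in triplicate. Slides were kept in a moist chamber at 28 °C for 12 h. About 100 spores per replicate were scored; IC50 by probit analysis.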

With `Cc1cc(O)cc2cc3c(c(O)c12)C(=O)c1c(O)cc(O)cc1C3=O` [TETRACENOMYCIN D] the IC50 (Cytospora mali) was > 25 µg/mL and the IC50 (Pyricularia grisea [1]) was > 25 µg/mL.

For `Cc1cc(O)c2c3c4c(cc(O)c13)C(C)(C)C(=O)c1c(O)cc(O)c(c1-4)C2=O` [HELIOMYCIN], the Activity (Pyricularia grisea [2]) was <25%, the IC50 (Cytospora mali) was 1.1 µg/mL (≈ 2.92 µM) and the IC50 [3] was > 100 µg/mL. The IC50 (Pyricularia grisea [1]) was 3.8 µg/mL (≈ 10.1 µM), the IC50 (Rhizoctonia solani) was > 100 µg/mL and the IC50 (Dothiorella gregaria) was > 100 µg/mL. For the same compound, the Activity (Pyricularia grisea [4]) was 66.8%, the IC50 (Fusarium graminearum) was > 100 µg/mL and the IC50 (Pyricularia grisea [5]) was 5.55 µg/mL (≈ 14.7 µM).

In the case of `COC(=O)Nc1nc2ccccc2[nH]1` [CARBENDAZIM], the Activity (Pyricularia grisea [4]) was 58.7%.

`C[C@@H]1C[C@@H]([C@H](O)CC2CC(=O)NC(=O)C2)C(=O)[C@@H](C)C1` [CYCLOHEXIMIDE] gave an IC50 (Cytospora mali) of 0.3 µg/mL (≈ 1.07 µM), an IC50 [3] of 4.9 µg/mL (≈ 17.4 µM) and an IC50 (Pyricularia grisea [1]) of 2.3 µg/mL (≈ 8.17 µM). For the same compound, the IC50 (Rhizoctonia solani) was 0.3 µg/mL (≈ 1.07 µM), the IC50 (Dothiorella gregaria) was 0.9 µg/mL (≈ 3.2 µM) and the IC50 (Fusarium graminearum) was 3.3 µg/mL (≈ 11.7 µM).
